Substrate in data set [1]: CCOc1ncnc2c1ncn2C1CCC(CO)O1
Nature of the data set: (§1) Michaelis-Menten constant for adenosine deaminase assay in calf intestine. The essentials:
(§2)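 Calf intestinal adenosine deaminase, dialyzed against deionized water to remove ammonium sulfate. Dealkoxylation/deamination followed spectrophotometrically at 25 °C, pH 6.8 (adenosine: Δε −5.85 mM⁻¹cm⁻¹ at 270 nm). Km from initial velocity analysis. Relative velocity compares 100 μM dideoxynucleoside against 100 μM adenosine.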

Substrate in data set [2]: COc1ncnc2c1ncn2C1CCC(CO)O1
Described as §1. The essentials:
as §2

Substrate in data set [3]: Nc1ncnc2c1ncn2[C@H]1CC[C@@H](CO)O1
Nature of the data set: Compound was tested for adenosine deaminase assay in calf intestine. The essentials:
as §2

B1: Adenosine deaminase (Bos taurus), P56658 (protein)
chain: MAQTPAFNKPKVELHVHLDGAIKPETILYYGRKRGIALPADTPEELQNIIGMDKPLSLPEFLAKFDYYMPAIAGCREAVKRIAYEFVEMKAKDGVVYVEVRYSPHLLANSKVEPIPWNQAEGDLTPDEVVSLVNQGLQEGERDFGVKVRSILCCMRHQPSWSSEVVELCKKYREQTVVAIDLAGDETIEGSSLFPGHVKAYAEAVKSGVHRTVHAGEVGSANVVKEAVDTLKTERLGHGYHTLEDATLYNRLRQENMHFEVCPWSSYLTGAWKPDTEHPVVRFKNDQVNYSLNTDDPLIFKSTLDTDYQMTKNEMGFTEEEFKRLNINAAKSSFLPEDEKKELLDLLYKAYGMPSPASAEQCL
One may read the Km as the substrate concentration at which the rate is half of its maximum. In the case of B1, the Michaelis-Menten constant (Km) turned out to be 650 µM in data set [1], 150 µM in data set [2] and 45 µM in data set [3].

These data come from ChEMBL document CHEMBL1126587, “Novel 6-alkoxypurine 2',3'-dideoxynucleosides as inhibitors of the cytopathic effect of the human immunodeficiency virus” (J Med Chem, 1993).
